Assay results from ChEMBL document CHEMBL4261635, “Simplified lipid II-binding antimicrobial peptides: Design, synthesis and antimicrobial activity of bioconjugates of nisin rings A and B with pore-forming peptides” (2018).
Values after ≈ are worked out from the molar mass of the structure shown. Active and inactive are the calls of the source. The calls are words filed in the database; no cut-off is given here. Where a SMILES comes first, the peptide text is derived from it. [ ]: non-standard residue; d: D form. Nspe = C[C@H](NCC(=O)O)c1ccccc1; Nlys = NCCCCNCC(=O)O

Assays:
Micrococcus luteus [1] = experiment: Antibacterial activity against Micrococcus luteus at 1 mg/ml after 48 hrs by agar well diffusion method; type: functional, organism-based
Summary of the method: (§1)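 Compounds dissolved at 1 mg/mL in sterile water; 25 μL placed in 8 mm wells punched in LB agar plates spread with 100 μL overnight culture (grown at 37 °C in Nutrient Broth No. 2 with shaking). Plates incubated 48 h at 37 °C (M. luteus initially at 30 °C, later 37 °C); activity scored as a visible zone of growth inhibition.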

Pseudomonas aeruginosa = experiment: Antibacterial activity against Pseudomonas aeruginosa at 1 mg/ml after 48 hrs by agar well diffusion method; type: functional, organism-based; summary of the method: as §1
Micrococcus luteus [2] = experiment: Antibacterial activity against Micrococcus luteus after 20 hrs by broth microdilution assay; type: functional
Summary of the method: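 Two-fold serial dilution in Nutrient Broth No. 2 containing 1% DMSO, from 0.60 mM stocks (sterile water, 1% DMSO, sonicated 30 s). Each well received 10 μL overnight M. luteus culture adjusted to OD 0.817 (of a 1 in 10 dilution), 250 μL final volume. Sealed, incubated 20 h at 37 °C, then OD read. MIC is the lowest concentration with no visible growth by eye.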

Escherichia coli = experiment: Antibacterial activity against Escherichia coli at 1 mg/ml after 48 hrs by agar well diffusion method; type: functional, organism-based; summary of the method: as §1

Structure (SMILES) | MIC (Micrococcus luteus [2]) [µM] | Activity (Micrococcus luteus [1]) | Activity (Pseudomonas aeruginosa) | Activity (Escherichia coli)
C#CCNC(=O)[C@H](CCCCN)NC(=O)[C@@H]1CS[C@@H](C)[C@H](NC(=O)[C@@H]2CSC[C@H](NC(=O)/C(=C/C)NC(=O)[C@@H](N)[C@@H](C)CC)C(=O)N[C@@H]([C@@H](C)CC)C(=O)NC(=C)C(=O)N[C@@H](CC(C)C)C(=O)N2)C(=O)N2CCC[C@H]2C(=O)NCC(=O)N1 | > 12 | Active | inactive | inactive
NC[C@H]1O[C@H](O[C@H]2[C@H](O)[C@@H](O[C@H]3O[C@H](CO)[C@@H](O)[C@H](N)[C@H]3O)[C@H](N)C[C@@H]2N)[C@H](O)[C@@H](O)[C@@H]1O |  | Active | Active | Active
CC[C@H](C)[C@H](N)C(=O)N[C@@H](CC(=O)O)C(=O)N[C@@H](Cc1c[nH]c2ccccc12)C(=O)N[C@@H](CCCCN)C(=O)N[C@@H](CCCCN)C(=O)N[C@@H](CC(C)C)C(=O)N[C@@H](CC(C)C)C(=O)N[C@@H](CC(=O)O)C(=O)N[C@@H](C)C(=O)N[C@@H](C)C(=O)N[C@@H](CCCCN)C(=O)N[C@@H](CCC(N)=O)C(=O)N[C@H](C(=O)N[C@@H](CC(C)C)C(N)=O)[C@@H](C)CC (H-IDWKKLLDAAKQIL-NH2) | 1.5 (≈ 2.48 µg/mL) | Active | inactive | inactive
C=C(NC(=O)[C@@H](NC(=O)[C@H](Cc1cnc[nH]1)NC(=O)[C@@H](NC(=O)[C@H](CO)NC(=O)[C@@H]1CS[C@@H](C)[C@@H]2NC(=O)[C@H](C)NC(=O)[C@@H](NC(=O)[C@H](CCCCN)NC(=O)[C@H](CCSC)NC(=O)[C@H](CC(N)=O)NC(=O)[C@@H]3CS[C@@H](C)[C@H](NC(=O)[C@H](CCCCN)NC(=O)[C@@H]4CS[C@@H](C)[C@H](NC(=O)[C@@H]5CSC[C@H](NC(=O)/C(=C/C)NC(=O)[C@@H](N)[C@@H](C)CC)C(=O)N[C@@H]([C@@H](C)CC)C(=O)NC(=C)C(=O)N[C@@H](CC(C)C)C(=O)N5)C(=O)N5CCC[C@H]5C(=O)NCC(=O)N4)C(=O)NCC(=O)N[C@@H](C)C(=O)N[C@@H](CC(C)C)C(=O)N[C@@H](CCSC)C(=O)NCC(=O)N3)[C@H](C)SC[C@H](NC2=O)C(=O)N[C@@H](CC(N)=O)C(=O)N1)[C@@H](C)CC)C(C)C)C(=O)N[C@@H](CCCCN)C(=O)O | 0.0234 (≈ 0.0779 µg/mL) | Active | inactive | inactive
C[C@@H](c1ccccc1)N(CC(N)=O)C(=O)CN(C(=O)CN(CCCCN)C(=O)CN(C(=O)CN(C(=O)CN(CCCCN)C(=O)CN(C(=O)CN(C(=O)CN(CCCCN)C(=O)CN(C(=O)CN(C(=O)CNCCCCN)[C@@H](C)c1ccccc1)[C@@H](C)c1ccccc1)[C@@H](C)c1ccccc1)[C@@H](C)c1ccccc1)[C@@H](C)c1ccccc1)[C@@H](C)c1ccccc1)[C@@H](C)c1ccccc1 (H-[Nlys][Nspe][Nspe][Nlys][Nspe][Nspe][Nlys][Nspe][Nspe][Nlys][Nspe][Nspe]-NH2) | 1.5 (≈ 2.73 µg/mL) |  |  | 

Second part, led by results:

MIC (Micrococcus luteus [2]) [µM] | Structure (SMILES) | Activity (Micrococcus luteus [1]) | Activity (Pseudomonas aeruginosa) | Activity (Escherichia coli)
3 (≈ 9.73 µg/mL) | C=C1NC(=O)[C@H]([C@@H](C)CC)NC(=O)[C@@H](NC(=O)/C(=C/C)NC(=O)[C@@H](N)[C@@H](C)CC)CSC[C@@H](C(=O)N[C@@H]2C(=O)N3CCC[C@H]3C(=O)NCC(=O)N[C@H](C(=O)N[C@@H](CCCCN)C(=O)NCc3cn(CCCC[C@H](N)C(=O)NCCOCCOCCOCCOCCC(=O)N[C@H](C(=O)N[C@@H](CC(=O)O)C(=O)N[C@@H](Cc4c[nH]c5ccccc45)C(=O)N[C@@H](CCCCN)C(=O)N[C@@H](CCCCN)C(=O)N[C@@H](CC(C)C)C(=O)N[C@@H](CC(C)C)C(=O)N[C@@H](CC(=O)O)C(=O)N[C@@H](C)C(=O)N[C@@H](C)C(=O)N[C@@H](CCCCN)C(=O)N[C@@H](CCC(N)=O)C(=O)N[C@H](C(=O)N[C@@H](CC(C)C)C(N)=O)[C@@H](C)CC)[C@@H](C)CC)nn3)CS[C@H]2C)NC(=O)[C@H](CC(C)C)NC1=O | Active | inactive | inactive
0.75 (≈ 1.86 µg/mL) | CC[C@H](C)[C@H](NC(=O)CN)C(=O)NCC(=O)N[C@@H](CCCCN)C(=O)N[C@@H](Cc1ccccc1)C(=O)N[C@@H](CC(C)C)C(=O)N[C@@H](CCCCN)C(=O)N[C@@H](CCCCN)C(=O)N[C@@H](C)C(=O)N[C@@H](CCCCN)C(=O)N[C@@H](CCCCN)C(=O)N[C@@H](Cc1ccccc1)C(=O)NCC(=O)N[C@@H](CCCCN)C(=O)N[C@@H](C)C(=O)N[C@@H](Cc1ccccc1)C(=O)N[C@H](C(=O)N[C@@H](CCCCN)C(=O)N[C@H](C(=O)N[C@@H](CC(C)C)C(=O)N[C@@H](CCCCN)C(=O)N[C@@H](CCCCN)C(N)=O)[C@@H](C)CC)C(C)C [PEXIGANAN] (H-GIGKFLKKAKKFGKAFVKILKK-NH2) |  |  | 
